Screening results as filed in PubChem.
RGS4 block – RGS4 inhibitors, primary screen, cell-based, HEK293 M3R inducible RGS4, calcium flux | Regulator of G-protein signaling 4 (Homo sapiens), P49798 | Fluo-4 calcium flux; active compounds read high; triggered by carbachol at its EC20 | B-score at 10 µM | hit rate 0.45% among 310,000 | AID 463165, 2010;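 active = B-score, a plate-corrected calcium signal, over three deviations above library mean, with baseline fluorescence within five deviations of library mean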;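 also: RGS4 expression induced by doxycycline in cells with stable M3 receptor; B-score is computed from the integrated fluorescence ratio over baseline after carbachol; higher B-score means a larger calcium signal and so more RGS4 inhibition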
Target sequence (P49798 whole entry, looked up): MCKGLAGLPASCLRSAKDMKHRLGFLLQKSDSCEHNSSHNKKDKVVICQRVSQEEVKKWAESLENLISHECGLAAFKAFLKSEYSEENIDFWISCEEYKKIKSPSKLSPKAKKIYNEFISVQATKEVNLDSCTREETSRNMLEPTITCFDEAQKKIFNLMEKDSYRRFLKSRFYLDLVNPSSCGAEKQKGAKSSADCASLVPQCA
MrgX1 ag – agonists of human MrgX1 receptor, primary screen, HEK293 cells, Fluo-4 calcium flux. Fluo-4 calcium fluorescence, agonist mode; active compounds read high. B-score at 10 µM. hit rate 0.44% among 310,000. AID 588627, 2011;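 active = calcium response B-score plate-corrected fluorescence ratio at least 3 library SD, with starting fluorescence B-score inside 5 SD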
Target sequence (Q96LB2 whole entry, looked up): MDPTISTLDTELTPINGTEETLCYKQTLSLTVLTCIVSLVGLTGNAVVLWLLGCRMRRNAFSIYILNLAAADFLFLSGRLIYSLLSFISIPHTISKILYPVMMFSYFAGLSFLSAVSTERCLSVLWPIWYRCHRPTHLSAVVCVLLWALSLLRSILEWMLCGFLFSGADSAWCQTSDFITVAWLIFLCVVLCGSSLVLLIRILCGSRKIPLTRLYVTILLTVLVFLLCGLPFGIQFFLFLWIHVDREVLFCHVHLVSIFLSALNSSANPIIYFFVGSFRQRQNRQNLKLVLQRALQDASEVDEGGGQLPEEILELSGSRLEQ
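Material: HEK293 cells stably expressing human MrgX1 receptor | Quantity: 15,000 cells per well | Times: Cells plated overnight, dye loaded 0.5 h 37 °C, 0.5 h room temperature | Measured by: Kinetic Fluo-4 NW fluorescence of intracellular calcium | Control set: Positive and negative controls per plate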
Lipid droplet – inhibitors of hepatocyte lipid droplet formation, primary screen, imaging, high-throughput imaging, BODIPY stain. AML12 mouse hepatocytes, oleate lipid droplets. inhibition, % at 6.5 µM. hit rate 0.4% among 240,000;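 active = lipid droplet intensity inhibited by at least 50%, with more than 500 cells counted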
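Assay system: AML12 hepatocytes (mouse); Probe or stimulus: oleic acid at 100 µM to induce lipid droplet formation; Dosing: compound at 6.5 µM only; Schedule: compound with oleate, overnight; Detection: fluorescence imaging, 20x objective, two fields per well; Measure: % inhibition of lipid droplet signal.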
RGS4 act – RGS4 potentiators or activators, primary screen, cell-based, HEK293 M3R inducible RGS4, calcium flux; AID 463111, 2010; hit rate 0.92% among 310,000; B-score at 10 µM; carbachol calcium flux Fluo4; active compounds read low;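 active = B-score of the integrated calcium signal more than 4 SD below the library mean, with starting fluorescence not abnormally high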;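 also: negative B-score means reduced calcium response which marks RGS4 activation or potentiation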
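Also added: carbachol at ECmax as muscarinic agonist stimulus; Assay system: HEK293 cells with stable M3R and inducible RGS4; Timing: overnight RGS4 induction, 30 min dye load 37 °C, 20 min compound RT; Measured by: Fluo4-AM (2 µM) calcium-flux fluorescence, kinetic read.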
MrgX1 antag – antagonists of human MrgX1 receptor, primary screen, HEK293 cells, Fluo-4 calcium flux | BAM8-22 antagonism; active compounds read low | hit rate 1.3% among 310,000 | B-score at 10 µM | Mas-related G-protein coupled receptor member X1 (Homo sapiens), Q96LB2 | AID 588676, 2011;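 active = calcium-response B-score plate-corrected more than 3 library SD below zero, starting fluorescence within 5 deviations, no agonist response on first addition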;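 also: peak minus trough fluorescence over baseline after final BAM8-22 challenge near maximal dose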
MrgX1 PAM – positive allosteric modulators of MrgX1, primary screen, HEK293 cells, Fluo-4 calcium flux. FDSS; active compounds read high. B-score at 10 µM. Mas-related G-protein coupled receptor member X1 (Homo sapiens), Q96LB2. hit rate 0.63% among 310,000;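 active = plate-corrected calcium response at least 3 library SD above typical, normal starting fluorescence, not activating the receptor alone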;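 also: compound read alongside a low EC10 to EC30 dose of BAM8-22 agonist; peak minus trough fluorescence over baseline measured at the second addition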
Each line names hits and unclear results; the compound was inactive in the other large screens. Compounds with a hit are over-represented: about 3.8% of the library has one in this group of screens.

CN(CC(=O)Nc1ccccc1Br)C(=O)CNC(=O)Cc1cccc2ccccc12	none
CCOC(=O)C1(CCOc2ccccc2)CCN(Cc2ccc(OC)c(COC)c2)CC1	MrgX1 antag -4.7
CCOc1ccc(/C=N/OCC(=O)NCc2ccc3c(c2)OCO3)cc1OC	MrgX1 antag -5.9
C=C(C)CC(c1ccccc1)N(C(C)=O)c1ccco1 (configuration not stated)	none
CCc1ccc(C2=CC(c3cc(Br)ccc3F)n3ncnc3N2)cc1 (configuration not stated)	MrgX1 PAM 11 (no result: RGS4 block, RGS4 act)
CC1=C(C#N)c2nc(N)c(C#N)c(C)c2/C1=C\c1ccc(OCC(=O)O)c(Cl)c1	MrgX1 antag -5.4 (no result: Lipid droplet)
COc1ccc(C(=O)/C=C/c2cc(OC)c(O)c(OC)c2)c(F)c1	MrgX1 ag 30.5
Cc1c(NC(=O)Nc2ccccc2Cl)c(=O)n(-c2ccccc2)n1C	none
CC1=NN(Cc2ccccc2)C(=O)C1	none
C=CCn1c(SCC(=O)c2ccc(Br)cc2)nnc1C(CC(C)C)NC(=O)c1cccs1 (configuration not stated)	MrgX1 antag -6.1
COc1ccc(/C=C2/SC(=S)N(NS(=O)(=O)c3ccccc3)C2=O)cc1	MrgX1 ag 31
O=C(O)COc1cccc(/C=C2/SC(=S)N(Cc3ccccc3)C2=O)c1	RGS4 block 5.69 (no result: Lipid droplet)
COc1ccc(C(=O)Nc2ccnn2C2CCN(C(=O)c3cc(C)on3)CC2)cc1	none
O=S1(=O)N=C(N2CCc3ccccc3C2)c2ccccc21	RGS4 act -7.4 (no result: Lipid droplet)
O=C(N/N=C/c1ccc(N2CCOCC2)cc1)c1ccccc1OCCOc1ccccc1	RGS4 act -7.1
N#CC1=C(N)SC(N)=C(C#N)C1c1c(Cl)cccc1Cl	MrgX1 ag 42 (no result: Lipid droplet)
C/C(=N\OC(=O)c1ccc(F)cc1)c1ccc(F)c(F)c1	none
CSc1ncccc1C(=O)NCCc1ccccc1	none
O=C(COC(=O)c1c2ccccc2cc2ccccc12)Nc1ncc(C(F)(F)F)cc1Cl	RGS4 act -7
O=C1OC(c2ccc(F)cc2)=C/C1=C\c1ccc([N+](=O)[O-])o1	MrgX1 antag -7.8
CCc1ccc(-c2cc(C(=O)N3N=C(C(F)F)CC3(O)C(F)F)c3ccccc3n2)cc1 (configuration not stated)	RGS4 act -7.2 (no result: Lipid droplet)
Cc1ccc(S(=O)(=O)NC(=O)c2ccc(-c3ccc(-c4ccccc4)cc3)o2)c(C)c1	RGS4 act -9.1
O=S(=O)(Nc1c(S(=O)(=O)c2ccccc2)c2nc3ccccc3nc2n1C1CCCCC1)c1ccccc1	RGS4 act -10
N/C(=N\OC(=O)c1cccs1)C1(c2ccc(Cl)cc2Cl)CC1	MrgX1 PAM 14
Cc1sc(/C=C2\C(=O)ON=C2c2ccccc2)cc1Br	none
CCCCn1c(N)c(N(CC(C)C)C(=O)C2CC(=O)N(Cc3ccccc3)C2)c(=O)[nH]c1=O (configuration not stated)	none (no result: Lipid droplet)
COc1ccc(OCC(=O)Nc2c(C(=O)N(CCN(C)C)Cc3ccco3)oc3ccccc23)cc1	MrgX1 antag -5.1
CCOC(=O)c1c(CSC(=N)N)n(-c2ccc(C)cc2)c2cc(Br)c(OC(C)=O)cc12	MrgX1 antag -7.6 (no result: Lipid droplet)
COc1ccc(C(=O)NNC(=O)C(=O)NC2CCCCC2)cc1	none
COc1ccc(CCNc2nc(=S)[nH]c3cc(OC)c(OC)cc23)cc1OC	none
N#Cc1c2ccc(O)cc2n2ccccc12	MrgX1 ag 46.1
CCOC(=O)C1=C(C)N=c2s/c(=C/c3cccc([N+](=O)[O-])c3O)c(=O)n2C1c1ccc(OC)cc1OC (configuration not stated)	RGS4 act -8.4
O=c1sc2ccccc2c(N2CCOCC2)c1[N+](=O)[O-]	none
Cc1c(N2C(=O)/C(=C\c3ccc(N(C)C)cc3)N(C)C2=S)c(=O)n(-c2ccccc2)n1C	MrgX1 antag -4.52 (no result: RGS4 block, RGS4 act)
O=C(O)/C=C/C(=O)Nc1ccc(-c2ccccc2)cc1	none
Cc1ccsc1C(=O)N1CCc2ccccc2C1	none
CCN1CCN(Cc2c(O)ccc3c2O/C(=C\c2ccccc2)C3=O)CC1	RGS4 act -8.3
O=C(CSc1ccccn1)Nc1nonc1[N+](=O)[O-]	MrgX1 ag 38
Cc1ccc(C(=O)NCC(c2ccc(F)cc2)N2CCOCC2)cc1 (configuration not stated)	none
COc1ccc(CNC(=O)CCN2C(=O)c3ccccc3C2=O)cc1OC	none
COc1ccc(OC)c(NC(=O)Cc2coc3ccc(C)cc23)c1	none
COc1cc(C(=O)N/N=C/c2ccc3c(c2)c2ccccc2n3C)ccc1O	none
O=C(/C=C/c1ccc([N+](=O)[O-])s1)N1CCCCC1	none
COc1ccc(OCc2nnc(SCC(=O)NC3CC4CCC3C4)o2)cc1 (configuration not stated)	none
COC(=O)C1=C(C(=O)OC)[C@@H]2N(Cc3ccccc3)c3ccccc3[C@@]23C[C@@H](C(=O)OC)N(C(=O)C2CCC2)C3=N1	none (no result: Lipid droplet)
COc1ccc(NC(=O)CSc2nnc(Cc3cccn3C)n2-c2ccc(OC)cc2)cc1	none
Cc1ccc(C(=O)OCCc2sc[n+](Cc3ccccc3)c2C)cc1	RGS4 act -9.1
CC(C)c1ncc(C(O)c2cccc3ccccc23)n1C (configuration not stated)	none
Cc1cccc(NC(=S)NC(=O)/C=C/c2ccco2)c1	MrgX1 PAM 9.09
Cc1cccc(C)c1NC(=O)CN(C)C(=O)C1CCN(c2ncnc3sc(C)c(C)c23)CC1	none (no result: Lipid droplet)
CCOc1cc(/C=N/NC(=O)c2ccc(CN3CCOCC3)cc2)ccc1OCc1ccccc1	RGS4 act -7.3
Cc1ccc(S(=O)(=O)N2CCC(C(=O)N/N=C/c3cccnc3)CC2)cc1	MrgX1 antag -5.2
Cc1ccc(C(C)C)c(Oc2cnccn2)c1	none
CN(C)CC/C=C1/c2ccc(F)cc2Sc2ccc(Cl)cc21	RGS4 act -7.8 (no result: Lipid droplet)
Cc1cc(/C=C2\C(=N)N3N=C(C(C)C)SC3=NC2=O)c(C)n1Cc1ccccc1	MrgX1 PAM 16
CCN=C1SC(C(=O)Nc2cccc(C)c2)CC(=O)N1CC (configuration not stated)	RGS4 act -7.41
CCCS(=O)(=O)c1c(S(=O)(=O)CCC)c2cnccn2c1C(=O)c1ccc(OC)cc1	MrgX1 PAM 13
